This is an account of results in ChEMBL document CHEMBL1158424, “Design, synthesis and biological investigation of certain pyrazole-3-carboxylic acid derivatives as novel carriers for nitric oxide” (Bioorg Med Chem, 2009).

Molecules are shown by their SMILES. Values after ≈ are worked out from the molar mass of the structure shown. Active and inactive are the calls of the source. The calls are words filed in the database; no cut-off is given here.

One may read the MIC as the lowest concentration found to suppress growth. In general, inhibition in vivo refers to how much of the control response was suppressed.

One data set relates to Pseudomonas aeruginosa. Briefly: Antibacterial activity against Pseudomonas aeruginosa after 24 hrs by agar cup diffusion method. Type of data set: functional. The method, boiled down: (§1)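 Nutrient agar seeded with culture, poured 3–4 mm; six 10 mm cups per plate, one as DMF solvent control. Compounds dissolved in DMF (stock 1 mg/mL), two-fold serial dilutions 32–512 µg/mL, 0.1 mL per cup. Incubation 24 h at 37 °C; inhibition zone diameter read in mm. MIC taken as intercept of log concentration versus zone diameter plot; ciprofloxacin reference.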

A short description of data set [1]: Nitric oxide release in phosphate buffer at pH 7.4 after 1 hr by Griess diazotization reaction method in presence of L-cysteine. Details: concentration or dose not given beside the values. The method, boiled down: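 Incubation in pH 7.4 phosphate buffer with L-cysteine for 1 h at 37 °C. Then 1 mL of mixture treated with Griess reagent (sulfanilamide, N-naphthylethylenediamine, phosphoric acid); absorbance read at 540 nm after 25 min. Nitrite quantified against sodium nitrite standard curve; % release = found/theoretical NO × 100.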
Background: Griess reagent forms a coloured azo dye with nitrite.

The next data set has as its system Escherichia coli. Briefly: Antibacterial activity against Escherichia coli C-600 after 24 hrs by agar cup diffusion method. Type of data set: functional. The gist of the method:
as §1

A further data set has as its system Bacillus subtilis. Briefly: Antibacterial activity against Bacillus subtilis after 24 hrs by agar cup diffusion method. Type of data set: functional. The gist of the method:
as §1

A further data set concerns Staphylococcus aureus. Briefly: Antibacterial activity against Staphylococcus aureus NCTC 6571 after 24 hrs by agar cup diffusion method. The class given is functional. The method, boiled down: as §1
Data set [2] relates to Rattus norvegicus. Briefly: Antiinflammatory activity in albino rat assessed as inhibition of carrageenan-induced paw edema at 100 mg/kg, po administered 30 mins prior to carrageenan challenge measured after 1 hr. Type of data set: functional. The gist of the method: (§2)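 Male albino rats, 140–150 g, groups of 5, acclimatized 3 days, water only on the last day. Oral dosing in carboxymethylcellulose vehicle 30 min before subplantar 1% carrageenan (0.1 mL) into one hind paw; contralateral paw given saline. Paw thickness by digital plethysmometer at 0–5 h. Percent inhibition from difference between paws, treated versus vehicle control; indomethacin reference; mean ± SEM.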
(In general: Carrageenan injected into the paw causes an acute inflammation.)

Data set [3] concerns Rattus norvegicus. Briefly: Antiinflammatory activity in albino rat assessed as inhibition of carrageenan-induced paw edema at 100 mg/kg, po administered 30 mins prior to carrageenan challenge measured after 2 hrs. Type of data set: functional. The method, boiled down:
as §2

Data set [4] relates to Rattus norvegicus. Briefly: Antiinflammatory activity in albino rat assessed as inhibition of carrageenan-induced paw edema at 100 mg/kg, po administered 30 mins prior to carrageenan challenge measured after 3 hrs. Type of data set: functional. The method, boiled down:
as §2

Data set [5] relates to Rattus norvegicus. Briefly: Antiinflammatory activity in albino rat assessed as inhibition of carrageenan-induced paw edema at 100 mg/kg, po administered 30 mins prior to carrageenan challenge measured after 4 hrs. Type of data set: functional. The gist of the method:
as §2

The subject of data set [6] is Rattus norvegicus. Briefly: Antiinflammatory activity in albino rat assessed as inhibition of carrageenan-induced paw edema at 100 mg/kg, po administered 30 mins prior to carrageenan challenge measured after 5 hrs. The class given is functional. The gist of the method: as §2
Data set [7] has as its system Rattus norvegicus. Briefly: Gastrointestinal toxicity in albino rat assessed as ulcer index at 100 mg/kg, po. Type of data set: organism-based. More on the design: dose 100 mg/kg, route oral. The note with it: in vivo. The method, boiled down: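 Rats from the paw edema study killed by ether overdose; stomachs removed, opened and examined for visible lesions. Each lesion scored 0–5 by length (0 none, 1 petechiae, 2 <1 mm, 3 1–2 mm, 4 2–4 mm, 5 >4 mm erosions). Scores summed per rat; group ulcer index is the mean lesion score.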

Data set [8] deals with Rattus norvegicus. Briefly: Gastrointestinal toxicity in albino rat assessed as incidence of gastric ulceration at 100 mg/kg, po by histopathological study. Type of data set: organism-based, Stomach. More on the design: dose 100 mg/kg, route oral. The note with it: in vivo. The gist of the method:
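Gastric sections dewaxed, rehydrated, stained with haematoxylin 5–7 min, differentiated in 1% HCl in 70% alcohol, stained with 1% eosin 10 min, dehydrated, cleared in xylene, mounted and examined by light microscopy.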

In data set [9] the test system is Rattus norvegicus. Briefly: Gastroprotective activity in albino rat assessed as preventive index at 100 mg/kg, po. Type of data set: functional. The gist of the method:
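Preventive index = (UI of ulcered group − UI of treated group)/UI of ulcered group × 100. UI from lesion scoring (0–5 by erosion length) of stomachs of rats from the paw edema study.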

With `O=C(Nc1ccc(Cl)cc1)c1nn(-c2ccccc2)c(-c2ccccc2)c1/C(=N/O)c1ccccc1`, the MIC against Pseudomonas aeruginosa came out at 10.3 µg/mL (≈ 20.9 µM); in the data set on Escherichia coli (C-600, 24 h) it was 14.1 µg/mL (≈ 28.6 µM); in the data set with Bacillus subtilis it was 5.82 µg/mL (≈ 11.8 µM); in the data set on Staphylococcus aureus (NCTC 6571, 24 h), 90.4 µg/mL (≈ 183 µM). The Activity is 7.8% in [1] and “Non-toxic” in the data set on Rattus norvegicus [8]. In addition, the inhibition in vivo at 100 mg/kg in the data set with Rattus norvegicus [2] was determined as 23.6%; with Rattus norvegicus [3] it was 23.3%; with Rattus norvegicus [4] it was 47.6%; in the data set on Rattus norvegicus [5], 55.9%; in the data set with Rattus norvegicus [6], 60.9%. In addition, the UI in the data set with Rattus norvegicus [7] is 7.5.

For the compound `COc1ccc(NC(=O)c2nn(-c3ccccc3)c(-c3ccccc3)c2/C(=N/O)c2ccccc2)cc1`, the MIC in the data set on Pseudomonas aeruginosa stood at 9.7 µg/mL (≈ 19.9 µM); in the data set with Escherichia coli (C-600, 24 h), 2.88 µg/mL (≈ 5.9 µM); against Bacillus subtilis it was 43.9 µg/mL (≈ 89.8 µM). In data set [1], the Activity was found to be 8%. Besides, the MIC entry in the data set with Staphylococcus aureus is “inactive”. Besides, the inhibition in vivo at 100 mg/kg worked out at 30.9% in the data set with Rattus norvegicus [2]; 25% in the data set with Rattus norvegicus [3]; 36.5% in the data set on Rattus norvegicus [4]; 51.5% in the data set with Rattus norvegicus [5]; 56.5% with Rattus norvegicus [6]. For the same compound, the UI with Rattus norvegicus [7] is 8.5. Besides, the PI in the data set with Rattus norvegicus [9] came out at 74%.

For `O=C(c1ccccc1)c1c(C(=O)N2CCN(C(=O)CO[N+](=O)[O-])CC2)nn(-c2ccccc2)c1-c1ccccc1`, the minimal inhibitory concentration (MIC) with Pseudomonas aeruginosa is 93.3 µg/mL (≈ 173 µM); with Escherichia coli (C-600, 24 h), 64 µg/mL (≈ 119 µM); in the data set on Bacillus subtilis it was 2.45 µg/mL (≈ 4.54 µM). The Activity in [1] is 13.8%; in the data set on Rattus norvegicus [8] it was “Non-toxic”. In addition, the MIC entry in the data set on Staphylococcus aureus is “inactive”. The inhibition in vivo at 100 mg/kg was determined as 45.5% in the data set with Rattus norvegicus [2]; 30% with Rattus norvegicus [3]; 43% in the data set on Rattus norvegicus [4]; 45.6% with Rattus norvegicus [5]; 68.1% in the data set with Rattus norvegicus [6]. Besides, in the data set with Rattus norvegicus [7], the UI is listed as 5.5. In addition, the PI with Rattus norvegicus [9] was 76.08%.

In the case of `O=C(Nc1ccc(Cl)cc1)c1nn(-c2ccccc2)c(-c2ccccc2)c1C(=O)c1ccccc1`, it took 25.1 µg/mL (≈ 52.5 µM) to inhibit growth in the data set with Pseudomonas aeruginosa (MIC). Further, the MIC result with Escherichia coli, in the data set on Bacillus subtilis and in the data set with Staphylococcus aureus was “inactive” in each case. Moreover, the inhibition in vivo at 100 mg/kg is 45.5% with Rattus norvegicus [2]; 40% with Rattus norvegicus [3]; 35% in the data set on Rattus norvegicus [4]; 36.5% in the data set with Rattus norvegicus [5]; 55.9% with Rattus norvegicus [6]. The UI in the data set with Rattus norvegicus [7] was found to be 20.3. Besides, in the data set on Rattus norvegicus [8], the Activity entry was “Toxic”.
